Results gathered from unrelated publications.
Lines come from different studies, so protocols differ.
Target: TRAF2 and NCK-interacting protein kinase (TNIK, Homo sapiens, UniProt Q9UKE5)

FC(F)(F)Oc1cccc(-c2cnc3ccc(-c4ccncc4)nn23)c1
remaining binding (binding, competition with immobilised ligand; 5 µM): 29%

CN([C@@H]1CCc2c(CC(=O)O)c3cc(S(C)(=O)=O)ccc3n2C1)S(=O)(=O)c1ccc(F)cc1
remaining binding (cell-free assay, competition with immobilised ligand; 1 µM): 100%

CN(C)c1nccc(-c2cnn3ncccc23)n1
remaining binding (binding; 1 µM): 100%

O=C(NCCCN1CCOCC1)c1ccc(Nc2nccc(-c3cc4ccccc4s3)n2)cc1
remaining binding (binding, competition with immobilised ligand; 1 µM): 69%

COc1ccnn2ncc(-c3ccnc(N(C)C)n3)c12
remaining binding (binding; 1 µM): 63%

COc1cnc(Nc2cccc(S(N)(=O)=O)c2)nc1N1CCN(c2ccccc2)CC1
remaining binding (binding, competition with immobilised ligand; 1 µM): 75%

CCC(=O)N[C@@H]1CC[C@H](C(=O)N(C)c2ccc(-c3nc4ccccc4o3)cc2)C1
remaining binding (cell-free assay, competition with immobilised ligand; 1 µM): 100%

O=C(c1ccc(Nc2ncc(Cl)c(-c3cc4ccccc4s3)n2)cc1)N1CCC(N2CCCC2)CC1
remaining binding (binding, competition with immobilised ligand; 1 µM): 73%

COc1cnc(Nc2cccc(S(N)(=O)=O)c2)nc1N1CCN(c2ccccc2)C(=O)C1
remaining binding (binding, competition with immobilised ligand; 1 µM): 76%

CC1CCCN1c1nccc(-c2cnn3ncccc23)n1 (stereo not drawn)
remaining binding (binding; 1 µM): 95%

O=C(Nc1c[nH]nc1C(=O)NC1CCNCC1)c1cc(F)cc(F)c1
remaining binding (binding, competition with immobilised ligand; 1 µM): 100%

CS(=O)(=O)N1CCCC(NC(=O)[C@H](CCC2CCCCC2)NC(=O)c2ccc(CNc3ncnc4c3nnn4-c3ccccc3)cc2)C1 (stereo partly drawn)
remaining binding (binding, competition with immobilised ligand; 1 µM): 45%

C[C@@H]1CCN(c2nccc(-c3cnn4ncccc34)n2)C1
remaining binding (binding; 1 µM): 90%

Cc1cnc(Nc2ccc(C(=O)N3CCC(N4CCCC4)CC3)cc2)nc1-c1cc2ccccc2s1
remaining binding (binding, competition with immobilised ligand; 1 µM): 68%

C=CC(=O)N1CCC(C(=O)NCC(=O)N2CCN(c3nc(-c4cnc(N)nc4C(F)F)nc(N4CCOCC4)n3)CC2)CC1
remaining binding (binding, competition with immobilised ligand; 1 µM): 87%

CC(C)(O)c1cncc(-c2nc3ccc(F)cc3n2C2CC2)c1
remaining binding (cell-free assay, competition with immobilised ligand; 1 µM): 100%

Nc1ncc2c(n1)-c1c([nH]c3ccc(C#CC4CC4)cc13)CCCC2
remaining binding (binding, competition with immobilised ligand; 1 µM): 42%

Cc1cc(C)c(-n2ccn3nc(-c4cccnc4)cc23)cc1NC(=O)c1cc(C#N)cc(S(F)(F)(F)(F)F)c1
remaining binding (cell-free assay, competition with immobilised ligand; 0.1 µM): 97.4%

CN(C)c1nccc(-c2cnc3ncccn23)n1
remaining binding (binding; 1 µM): 84%

CC(C)CC(=O)N1CCc2nc(-c3ccc(Br)cc3)nc(N(C)Cc3ccccc3)c2C1
remaining binding (cell-free assay, competition with immobilised ligand; 0.1 µM): 100%

N[C@H]1CCN(c2nccc(-c3cnn4ncccc34)n2)C1
remaining binding (binding; 1 µM): 80%
